In ChEMBL document CHEMBL1914423, “New imidazo[2,1-b]thiazole derivatives: synthesis, in vitro anticancer evaluation, and in silico studies” (Eur J Med Chem, 2011):

How the values were obtained:
Type in all cases: functional
HOP-62 = test: Anticancer activity against human HOP62 cells assessed as cell growth at 10^-5 M after 48 hrs by SRB assay; conditions: HOP-62, 48 h, read-out: Activity
Method in brief: (§1)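 NCI-60 single-dose screen at one concentration. Cells grown in RPMI 1640 with 5% FBS and 2 mM L-glutamine, plated at 5000–40,000 cells/well, and pre-incubated 24 h at 37 °C in 5% CO2 before DMSO-dissolved drug was added. Cells fixed with TCA, SRB-stained, absorbance read at 515 nm. Percent growth calculated against time-zero and untreated control plates.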

OVCAR-5 = test: Anticancer activity against human OVCAR5 cells assessed as cell growth at 10^-5 M after 48 hrs by SRB assay; conditions: OVCAR-5, 48 h, read-out: Activity
ACHN = test: Anticancer activity against human ACHN cells assessed as cell growth at 10^-5 M after 48 hrs by SRB assay; conditions: read-out: Activity; method in brief: as §1
LOX IMVI = test: Anticancer activity against human LOXIMVI cells assessed as cell growth at 10^-5 M after 48 hrs by SRB assay; conditions: read-out: Activity; method in brief: as §1
HT-29 = test: Anticancer activity against human HT-29 cells assessed as cell growth at 10^-5 M after 48 hrs by SRB assay; conditions: HT-29, 48 h, read-out: Activity; method in brief: as §1
KM12 = test: Anticancer activity against human KM12 cells assessed as cell growth at 10^-5 M after 48 hrs by SRB assay; conditions: KM12, 48 h, read-out: Activity; method in brief: as §1
U-251 = test: Anticancer activity against human U251 cells assessed as cell growth at 10^-5 M after 48 hrs by SRB assay; conditions: U-251, 48 h, read-out: Activity
Method in brief: (§2)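 NCI-60 single-dose screen: cells in RPMI 1640 with 5% FBS and 2 mM L-glutamine, plated at 5000–40,000 cells/well by doubling time, and preincubated 24 h at 37 °C. Compound given at one concentration from DMSO stock. Cells TCA-fixed and SRB-stained, absorbance at 515 nm. Percent growth relative to time-zero and untreated controls; inhibition % = 100 − growth %.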

786-0 = test: Anticancer activity against human 786-0 cells assessed as cell growth at 10^-5 M after 48 hrs by SRB assay; conditions: 786-0, 48 h, read-out: Activity; method in brief: as §1
CCRF-CEM = test: Anticancer activity against human CCRF-CEM cells assessed as cell growth at 10^-5 M after 48 hrs by SRB assay; conditions: read-out: Activity; method in brief: as §1
SK-MEL-2 = test: Anticancer activity against human SK-MEL-2 cells assessed as cell growth at 10^-5 M after 48 hrs by SRB assay; conditions: SK-MEL-2, 48 h, read-out: Activity
SNB-75 = test: Anticancer activity against human SNB75 cells assessed as cell growth at 10^-5 M after 48 hrs by SRB assay; conditions: SNB-75, 48 h, read-out: Activity; method in brief: as §2
DU-145 = test: Anticancer activity against human DU145 cells assessed as cell growth at 10^-5 M after 48 hrs by SRB assay; conditions: DU-145, 48 h, read-out: Activity; method in brief: as §1
T47D = test: Anticancer activity against human T47D cells assessed as cell growth at 10^-5 M after 48 hrs by SRB assay; conditions: read-out: Activity; method in brief: as §2
HOP-92 = test: Anticancer activity against human HOP92 cells assessed as cell growth at 10^-5 M after 48 hrs by SRB assay; conditions: HOP-92, 48 h, read-out: Activity; method in brief: as §1
HCT-116 = test: Anticancer activity against human HCT116 cells assessed as cell growth at 10^-5 M after 48 hrs by SRB assay; conditions: HCT-116, 48 h, read-out: Activity; method in brief: as §1
NCI-H522 = test: Anticancer activity against human NCI-H522 cells assessed as cell growth at 10^-5 M after 48 hrs by SRB assay; conditions: NCI-H522, 48 h, read-out: Activity
NCI-H23 = test: Anticancer activity against human NCI-H23 cells assessed as cell growth at 10^-5 M after 48 hrs by SRB assay; conditions: NCI-H23, 48 h, read-out: Activity
SF-268 = test: Anticancer activity against human SF268 cells assessed as cell growth at 10^-5 M after 48 hrs by SRB assay; conditions: SF-268, 48 h, read-out: Activity
MCF7 = test: Anticancer activity against human MCF7 cells assessed as cell growth at 10^-5 M after 48 hrs by SRB assay; conditions: MCF7, 48 h, read-out: Activity; method in brief: as §1
RPMI-8226 = test: Anticancer activity against human RPMI8226 cells assessed as cell growth at 10^-5 M after 48 hrs by SRB assay; conditions: RPMI-8226, 48 h, read-out: Activity
NCI-H226 = test: Anticancer activity against human NCI-H226 cells assessed as cell growth at 10^-5 M after 48 hrs by SRB assay; conditions: NCI-H226, 48 h, read-out: Activity
OVCAR-3 = test: Anticancer activity against human OVCAR3 cells assessed as cell growth at 10^-5 M after 48 hrs by SRB assay; conditions: OVCAR-3, 48 h, read-out: Activity
MDA-MB-231 = test: Anticancer activity against human MDA-MB-231 cells assessed as cell growth at 10^-5 M after 48 hrs by SRB assay; conditions: MDA-MB-231, 48 h, read-out: Activity; method in brief: as §1
A498 = test: Anticancer activity against human A498 cells assessed as cell growth at 10^-5 M after 48 hrs by SRB assay; conditions: A498, 48 h, read-out: Activity; method in brief: as §1
UO-31 = test: Anticancer activity against human UO31 cells assessed as cell growth at 10^-5 M after 48 hrs by SRB assay; conditions: UO-31, 48 h, read-out: Activity; method in brief: as §2
OVCAR-8 = test: Anticancer activity against human OVCAR8 cells assessed as cell growth at 10^-5 M after 48 hrs by SRB assay; conditions: OVCAR-8, 48 h, read-out: Activity
SF-539 = test: Anticancer activity against human SF539 cells assessed as cell growth at 10^-5 M after 48 hrs by SRB assay; conditions: SF-539, 48 h, read-out: Activity
Malme-3M = test: Anticancer activity against human MALME-3M cells assessed as cell growth at 10^-5 M after 48 hrs by SRB assay; conditions: read-out: Activity; method in brief: as §1
NCI-H322M = test: Anticancer activity against human NCI-H322M cells assessed as cell growth at 10^-5 M after 48 hrs by SRB assay; conditions: read-out: Activity
EKVX = test: Anticancer activity against human EKVX cells assessed as cell growth at 10^-5 M after 48 hrs by SRB assay; conditions: read-out: Activity; method in brief: as §1
BT-549 = test: Anticancer activity against human BT549 cells assessed as cell growth at 10^-5 M after 48 hrs by SRB assay; conditions: BT-549, 48 h, read-out: Activity; method in brief: as §1
HCT-15 = test: Anticancer activity against human HCT15 cells assessed as cell growth at 10^-5 M after 48 hrs by SRB assay; conditions: HCT-15, 48 h, read-out: Activity; method in brief: as §1
SK-OV-3 = test: Anticancer activity against human SKOV3 cells assessed as cell growth at 10^-5 M after 48 hrs by SRB assay; conditions: SK-OV-3, 48 h, read-out: Activity

SMILES	growth at 10 µM (HOP-62)	growth at 10 µM (OVCAR-5)	growth at 10 µM (ACHN)	growth at 10 µM (LOX IMVI)	growth at 10 µM (HT-29)	growth at 10 µM (KM12)	growth at 10 µM (U-251)	growth at 10 µM (786-0)	growth at 10 µM (CCRF-CEM)	growth at 10 µM (SK-MEL-2)	growth at 10 µM (SNB-75)	growth at 10 µM (DU-145)	growth at 10 µM (T47D)	growth at 10 µM (HOP-92)	growth at 10 µM (HCT-116)	growth at 10 µM (NCI-H522)	growth at 10 µM (NCI-H23)	growth at 10 µM (SF-268)	growth at 10 µM (MCF7)	growth at 10 µM (RPMI-8226)	other results
O=C(NCCNc1nccc(-c2c(-c3cccc(O)c3)nc3sccn23)n1)c1ccc(N2CCOCC2)c(C(F)(F)F)c1	96.7%	91.2%	60.8%	42.2%	68.6%	77.5%	82%	60.1%	56.9%	66.7%	58%	94.9%	60.1%	38.9%	60.2%	74.4%	85.4%	79.1%	58.7%	58.8%	growth at 10 µM (NCI-H226): 69.5%; growth at 10 µM (OVCAR-3): 89.1%; growth at 10 µM (MDA-MB-231): 64.9%; growth at 10 µM (A498): 47.8%; growth at 10 µM (UO-31): 61.3%; growth at 10 µM (OVCAR-8): 72.8%; growth at 10 µM (SF-539): 77.8%; growth at 10 µM (Malme-3M): -4.27%; growth at 10 µM (NCI-H322M): 102%; growth at 10 µM (EKVX): 74%; growth at 10 µM (BT-549): 53.8%; growth at 10 µM (HCT-15): 80%; growth at 10 µM (SK-OV-3): 66.4%
O=C(NCCNc1nccc(-c2c(-c3cccc(O)c3)nc3sccn23)n1)c1cc(N2CCOCC2)cc(C(F)(F)F)c1	136%	101%	79.4%	52.3%	49.2%	97.3%	105%	86.6%	52.9%	64.5%	83.2%	110%	77.7%	87.7%	78.8%	78.6%	106%	102%	85.4%	67%	growth at 10 µM (NCI-H226): 106%; growth at 10 µM (OVCAR-3): 107%; growth at 10 µM (MDA-MB-231): 74.2%; growth at 10 µM (A498): 92.8%; growth at 10 µM (UO-31): 87.5%; growth at 10 µM (OVCAR-8): 78.1%; growth at 10 µM (SF-539): 101%; growth at 10 µM (Malme-3M): 3.04%; growth at 10 µM (NCI-H322M): 107%; growth at 10 µM (EKVX): 88.6%; growth at 10 µM (BT-549): 84.8%; growth at 10 µM (HCT-15): 92%; growth at 10 µM (SK-OV-3): 94%
